We go through seven molecules from ChEMBL document CHEMBL1157464, “1-[(3-Aryloxy-3-aryl)propyl]-1H-imidazoles, new imidazoles with potent activity against Candida albicans and dermatophytes. Synthesis, structure-activity relationship, and molecular modeling studies” (J Med Chem, 2008).

SMILES strings stand for the structures. ≈ marks a conversion by molar mass, not a printed value.

One data set relates to Candida parapsilosis. In words: Antifungal activity against Candida parapsilosis ATCC 22019 at 35 degC after 48 hrs by broth microdilution test. The data set is classed as functional. As to conditions: Lodderomyces parapsilosis, ATCC 22019, 48 h; for MFC: read-out: MFC; for MIC: read-out: MIC. In short, it runs like this: (§1)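 Broth microdilution per NCCLS M27-A2. Stocks in 100% DMSO, diluted in RPMI 1640 with 0.165 M MOPS at pH 7.0; final range 0.25–128 µg/mL. Inoculum 1000–5000 cells/mL from SDA subcultures. […] C. parapsilosis ATCC22019 served as QC strain.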

For data set [1], the system named is Candida albicans. Nature of the data set: Antifungal activity against Candida albicans ATCC 10261 at 35 degC after 48 hrs by broth microdilution test. The data set is classed as functional. As to conditions: for MIC50: read-out: MIC50. In short, it runs like this: as §1
In data set [2] the test system is Candida albicans. Nature of the data set: Antifungal activity against Candida albicans ATCC 10261 at 35 degC after 48 to 96 hrs by broth microdilution test. The format is functional. The gist of the method: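 Minimal fungicidal concentration for Candida. […] MFC is the lowest concentration allowing fewer than two colonies (99% killing).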
Data set [3] is described as follows: Cytotoxicity against human U937 cells assessed as reduction of cell viability after 24 hrs by MTT assay. The data set is classed as cell-based, U-937. The gist of the method:
(§2)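 U937 and K562 cells, from ATCC, plated at 5 × 10^4/mL in phenol-red-free RPMI-1640 with 20% FBS and penicillin/streptomycin. Compounds added 2 h later at 25–100 µg/mL, then 24 h at 37 °C. MTT at 1 mg/mL for 3 h, formazan dissolved in isopropanol with 0.1 N HCl, absorbance read at 570 nm. CC50 is the concentration reducing viability by 50% versus the drug-free control.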
A general note: Tetrazolium dyes change colour on reduction, which living cells bring about.

The nature of data set [4]: Cytotoxicity against human K562 cells after assessed as reduction of cell viability 24 hrs by MTT assay. The data set is classed as cell-based. In short, it runs like this: as §2
For data set [5], the system named is Arthrodermataceae. In words: Antifungal activity against dermatophytes at 28 degC after 7 days by broth microdilution test. The settings on record: 168 h. The data set is classed as functional. The gist of the method:
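Ten clinical isolates (two M. canis, five M. gypseum, three T. mentagrophytes) tested by NCCLS M38-A broth microdilution in MOPS-buffered RPMI 1640, pH 7.0, over 0.25–128 µg/mL. Conidial/hyphal suspension from PDA slants (28 °C, 7 days) adjusted to 65–70% transmittance at OD530, then diluted 1:50.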
(Dilution methods test growth across graded concentrations, often in twofold steps.)

The test system of data set [6] is Arthrodermataceae. Nature of the data set: Antifungal activity against dermatophytes at 28 degC after 5 days by broth microdilution test. The settings on record: for MFC: Arthrodermataceae.
The subject of data set [7] is Arthrodermataceae. Nature of the data set: Antifungal activity against dermatophytes at 28 degC after 48 to 96 hrs by broth microdilution test.
[8] abbreviates: Candida albicans, ATCC 10261, 48 h, read-out: MIC.
[9] abbreviates: Candida albicans, ATCC 10261, 48 h.
Setting [10] is: Candida albicans, ATCC 10261, 48 h, read-out: MIC90.
Setting [11] is: Candida albicans, ATCC 10261, read-out: MFC.

With `Cc1ccc(C(CCn2ccnc2)Oc2ccc(Cl)cc2Cl)cc1` (stereo not drawn), the figures for the MFC in the data set on Candida parapsilosis, with Candida albicans [2] (setting [11]) and with Arthrodermataceae [6] were 4 µg/mL (≈ 11.1 µM), 8.4 µg/mL (≈ 23.3 µM) and 24 µg/mL (≈ 66.4 µM), respectively. The MIC in the data set on Candida parapsilosis was found to be 1 µg/mL (≈ 2.77 µM); in the data set with Candida albicans [1] (setting [8]) it was 3.15 µg/mL (≈ 8.72 µM); in the data set on Arthrodermataceae [5], 12 µg/mL (≈ 33.2 µM). Besides, the MIC50 amounted to 4 µg/mL (≈ 11.1 µM) in the data set on Candida albicans [1] (setting [9]) and 8 µg/mL (≈ 22.1 µM) in the data set on Arthrodermataceae [5]. The MIC90 was determined as 4 µg/mL (≈ 11.1 µM) in the data set with Candida albicans [1] (setting [10]) and 16 µg/mL (≈ 44.3 µM) in the data set with Arthrodermataceae [5]. In addition, the MFC50 in the data set on Candida albicans [2] amounted to 8 µg/mL (≈ 22.1 µM); in the data set with Arthrodermataceae [7], 16 µg/mL (≈ 44.3 µM). The MFC90 in the data set on Candida albicans [2] stood at 16 µg/mL (≈ 44.3 µM); against Arthrodermataceae [6], 32 µg/mL (≈ 88.6 µM). Besides, the figures for the CC50 at 24 h in data set [3] and in data set [4] were 150 µM and 97 µM, respectively.
On to `CCc1ccc(OC(CCn2ccnc2)c2ccc(C)cc2)cc1` (stereo not drawn), for which the MFC in the data set on Candida parapsilosis was found to be 8 µg/mL (≈ 25 µM); in the data set with Candida albicans [2] (setting [11]), 28 µg/mL (≈ 87.4 µM). In addition, the results for the MIC in the data set with Candida parapsilosis and in the data set with Candida albicans [1] (setting [8]) were 4 µg/mL (≈ 12.5 µM) and 8.7 µg/mL (≈ 27.2 µM), respectively. Besides, the MIC50 in the data set on Candida albicans [1] (setting [9]) came out at 4 µg/mL (≈ 12.5 µM). Also, the MIC90 with Candida albicans [1] (setting [10]) was found to be 16 µg/mL (≈ 49.9 µM). The molecule also came in with an MFC50 against Candida albicans [2] of 32 µg/mL (≈ 99.9 µM). This molecule registered an MFC90 against Candida albicans [2] of 32 µg/mL (≈ 99.9 µM). Also, the values for the CC50 at 24 h in data set [3] and in data set [4] were 152 µM and 136 µM, respectively.
Take `CC(C)c1ccc(OC(CCn2ccnc2)c2ccc(Cl)cc2)cc1` (stereo not drawn): the MFC in the data set on Candida parapsilosis worked out at 32 µg/mL (≈ 90.2 µM); in the data set on Candida albicans [2] (setting [11]), 25.5 µg/mL (≈ 71.9 µM). For the same molecule, the MIC with Candida parapsilosis came to 8 µg/mL (≈ 22.5 µM); with Candida albicans [1] (setting [8]), 18.5 µg/mL (≈ 52.1 µM). In addition, in the data set on Candida albicans [1] (setting [9]), the MIC50 is 8 µg/mL (≈ 22.5 µM). In addition, in the data set on Candida albicans [1] (setting [10]), the MIC90 was 32 µg/mL (≈ 90.2 µM). This molecule also had an MFC50 against Candida albicans [2] of 32 µg/mL (≈ 90.2 µM). The molecule also showed an MFC90 against Candida albicans [2] of 32 µg/mL (≈ 90.2 µM). In addition, the CC50 at 24 h in data set [3] is 208 µM; in data set [4], 138 µM.
With `Cc1ccc(OC(Cn2ccnc2)c2ccc(Cl)cc2)cc1` (stereo not drawn), the results for the MIC with Candida parapsilosis and with Candida albicans [1] (setting [8]) were 4 µg/mL (≈ 12.8 µM) and 22.3 µg/mL (≈ 71.3 µM), respectively. Further, the MIC50 in the data set on Candida albicans [1] (setting [9]) was 16 µg/mL (≈ 51.2 µM). Besides, the MIC90 with Candida albicans [1] (setting [10]) worked out at 32 µg/mL (≈ 102 µM). The MFC in the data set with Candida albicans [2] (setting [11]) came to 32 µg/mL (≈ 102 µM). For the same molecule, the CC50 at 24 h in data set [3] was found to be 150 µM; in data set [4], 99 µM.
As to `Cc1ccc(OC(CCn2ccnc2)c2ccccc2)cc1` (racemic), the MFC in the data set with Candida parapsilosis worked out at 16 µg/mL (≈ 54.7 µM); in the data set with Candida albicans [2], 13.6 µg/mL (≈ 46.5 µM); in the data set on Arthrodermataceae [6] it was 28.8 µg/mL (≈ 98.5 µM). Also, the MIC in the data set on Candida parapsilosis turned out to be 2 µg/mL (≈ 6.84 µM); in the data set with Candida albicans [1], 9.4 µg/mL (≈ 32.1 µM); in the data set with Arthrodermataceae [5] it was 17.2 µg/mL (≈ 58.8 µM). Also, the MIC90 against Candida albicans [1] was 16 µg/mL (≈ 54.7 µM); in the data set on Arthrodermataceae [5], 32 µg/mL (≈ 109 µM). In addition, the figures for the MIC50 in the data set with Candida albicans [1] (setting [9]) and against Arthrodermataceae [5] were 8 µg/mL (≈ 27.4 µM) and 16 µg/mL (≈ 54.7 µM), respectively. For the same molecule, the figures for the MFC50 in the data set on Candida albicans [2] and in the data set with Arthrodermataceae [7] were 16 µg/mL (≈ 54.7 µM) and 32 µg/mL (≈ 109 µM), respectively. Moreover, the MFC90 in the data set with Candida albicans [2] came out at 16 µg/mL (≈ 54.7 µM); in the data set on Arthrodermataceae [6] it was 32 µg/mL (≈ 109 µM). Moreover, the results for the CC50 at 24 h in data set [3] and in data set [4] were 141 µM and 95.9 µM, respectively.
`Fc1ccc(C(CCn2ccnc2)Oc2ccccc2)cc1` (stereo not drawn): the MFC is 32 µg/mL (≈ 108 µM) in the data set on Candida parapsilosis, 57.6 µg/mL (≈ 194 µM) in the data set with Candida albicans [2] (setting [11]) and 28.5 µg/mL (≈ 96.2 µM) against Arthrodermataceae [6]. In addition, the MIC in the data set on Candida parapsilosis came to 8 µg/mL (≈ 27 µM); in the data set with Candida albicans [1] (setting [8]) it was 32.1 µg/mL (≈ 108 µM); in the data set with Arthrodermataceae [5], 16.1 µg/mL (≈ 54.3 µM). The MIC50 with Candida albicans [1] (setting [9]) amounted to 32 µg/mL (≈ 108 µM); with Arthrodermataceae [5], 16 µg/mL (≈ 54 µM). The MIC90 amounted to 64 µg/mL (≈ 216 µM) with Candida albicans [1] (setting [10]) and 16 µg/mL (≈ 54 µM) in the data set on Arthrodermataceae [5]. Moreover, the figures for the MFC50 in the data set on Candida albicans [2] and in the data set on Arthrodermataceae [7] were 64 µg/mL (≈ 216 µM) and 32 µg/mL (≈ 108 µM), respectively. Moreover, the figures for the MFC90 with Candida albicans [2] and in the data set with Arthrodermataceae [6] were 64 µg/mL (≈ 216 µM) and 32 µg/mL (≈ 108 µM), respectively.
Regarding `CCc1ccc(OC(CCn2ccnc2)c2ccc(Cl)cc2)cc1` (stereo not drawn), the values for the MFC with Candida parapsilosis and in the data set with Candida albicans [2] (setting [11]) were 16 µg/mL (≈ 46.9 µM) and 12.5 µg/mL (≈ 36.7 µM), respectively. Also, the MIC turned out to be 8 µg/mL (≈ 23.5 µM) with Candida parapsilosis and 6.5 µg/mL (≈ 19.1 µM) in the data set on Candida albicans [1] (setting [8]). Moreover, the MIC50 with Candida albicans [1] (setting [9]) was determined as 8 µg/mL (≈ 23.5 µM). Also, in the data set on Candida albicans [1] (setting [10]), the MIC90 worked out at 8 µg/mL (≈ 23.5 µM). The MFC50 in the data set with Candida albicans [2] amounted to 8 µg/mL (≈ 23.5 µM). This molecule had an MFC90 with Candida albicans [2] of 16 µg/mL (≈ 46.9 µM). The CC50 at 24 h is 265 µM in data set [3] and 185 µM in data set [4].

As usually defined, the MFC is the smallest concentration meeting the test's criterion for killing the fungus. One may read the MIC as the lowest concentration that inhibits growth of the organism. In general, MIC50 refers to an inhibitory concentration at the 50% level, which refers to growth in some studies and to a panel of isolates in others. Usually MIC90 stands for an inhibitory concentration at the 90% level, which refers to growth in some studies and to a panel of isolates in others. By CC50 is commonly meant the concentration at which the toxic effect on the cells reaches its halfway point.
